Experimental data taken from ChEMBL document CHEMBL3098012, “A novel tamoxifen derivative, ridaifen-F, is a nonpeptidic small-molecule proteasome inhibitor” (Eur J Med Chem, 2014).
pIC50, pKi: −log10 of the molar value. The source made the active and inactive calls. The rule behind the calls is not given here.

Assays:
[1] = Inhibition of chymotrypsin-like activity of Saccharomyces cerevisiae 20S proteasome beta 5 subunit
HeLa [2] = experiment: Cell cycle arrest in human HeLa cells assessed as accumulation at sub G1 phase at 60 uM after 24 hrs by propidium iodide staining-based flow cytometric analysis (reference value: 2.2%); assay type: functional
HeLa [3] = experiment: Cell cycle arrest in human HeLa cells assessed as accumulation at sub G1 phase at 10 uM after 24 hrs by propidium iodide staining-based flow cytometric analysis (reference value: 2.2%); assay type: functional
HeLa [4] = experiment: Induction of apoptosis in human HeLa cells assessed as caspase 3 cleavage at 1 to 30 uM after 24 hrs by Western blotting analysis; assay type: functional, cell-based
HeLa [5] = experiment: Induction of apoptosis in human HeLa cells assessed as PARP cleavage after 24 hrs by Western blotting analysis; assay type: functional, cell-based
Procedure, shortened: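 HeLa cells seeded 4×10^5 cells/well, incubated 24 h with varying compound concentrations; PARP cleavage detected in lysates by Western blotting.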

[6] = molecular target: T1, Proteasome Macropain subunit MB1 (Homo sapiens) (UniProt P28074); experiment: Inhibition of biotin-labeled belactosin A binding to human 20S proteasome beta 5 subunit at 100 uM preincubated for 1 hr followed by biotin-labeled belactosin A treatment measured after 1 hr by Western blotting analysis
T1 sequence (whole entry): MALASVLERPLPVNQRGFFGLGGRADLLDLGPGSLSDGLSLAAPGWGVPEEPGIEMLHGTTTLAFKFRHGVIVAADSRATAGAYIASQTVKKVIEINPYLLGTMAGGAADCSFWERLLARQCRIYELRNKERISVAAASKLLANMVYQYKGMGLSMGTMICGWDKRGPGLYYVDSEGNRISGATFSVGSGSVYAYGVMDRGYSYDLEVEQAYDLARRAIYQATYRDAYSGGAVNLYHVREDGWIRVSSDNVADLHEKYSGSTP
Procedure, shortened: (§1)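 Purified human 20S proteasome preincubated 1 h at 37 °C with varying compound levels, then biotin-belactosin A added to 1 µM for a further 1 h. Proteins separated by SDS-PAGE, blotted to PVDF, milk-blocked; biotin-labelled subunits detected with streptavidin-HRP and ECL.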

[7] = molecular target: T1, Proteasome Macropain subunit MB1 (Homo sapiens); experiment: Inhibition of biotin-labeled belactosin A binding to human 20S proteasome beta 5 subunit at 1 to 100 uM preincubated for 1 hr followed by biotin-labeled belactosin A treatment measured after 1 hr by Western blotting analysis; procedure, shortened: as §1
[8] = molecular target: T2, Proteasome component C5 (Homo sapiens) (UniProt P20618); experiment: Inhibition of biotin-labeled belactosin A binding to human 20S proteasome beta 1 subunit preincubated for 1 hr followed by biotin-labeled belactosin A treatment measured after 1 hr by Western blotting analysis; procedure, shortened: as §1
T2 sequence (whole entry): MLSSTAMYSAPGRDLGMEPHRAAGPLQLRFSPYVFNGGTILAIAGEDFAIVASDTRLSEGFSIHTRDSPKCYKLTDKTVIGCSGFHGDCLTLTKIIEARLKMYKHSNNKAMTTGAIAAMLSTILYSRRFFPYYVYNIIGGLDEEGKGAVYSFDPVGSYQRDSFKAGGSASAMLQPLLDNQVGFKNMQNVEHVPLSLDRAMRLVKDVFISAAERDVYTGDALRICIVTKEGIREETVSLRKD

[9] = molecular target: T3, Proteasome Macropain subunit MB1 (Homo sapiens, UniProt P28074); experiment: Noncompetitive inhibition of chymotrypsin-like activity of human 20S proteasome beta 5 subunit assessed as hydrolysis of succinyl-LLVY-AMC fluorogenic substrate Lineweaver-Burk plot analysis
T3 sequence (P28074 whole entry): T1 sequence (whole entry)

[10] = molecular target: T2, Proteasome component C5 (Homo sapiens); experiment: Inhibition of biotin-labeled belactosin A binding to human 20S proteasome beta 1 subunit at 10 uM preincubated for 1 hr followed by biotin-labeled belactosin A treatment measured after 1 hr by Western blotting analysis; procedure, shortened: as §1
[11] = molecular target: T3, Proteasome Macropain subunit MB1; experiment: Inhibition of chymotrypsin-like activity of human 20S proteasome beta 5 subunit assessed as hydrolysis of succinyl-LLVY-AMC fluorogenic substrate measured for 1 hr by fluorometric analysis
Procedure, shortened: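 Purified human 20S proteasome (0.1 µg) incubated at 37 °C with 50 µM succinyl-LLVY-AMC (CT-L) or 20 µM Z-LLE-AMC (PGPH) and compound at 0.01–10 µM in 25 mM HEPES, 0.5 mM EDTA, 0.03% SDS. IC50 taken from inhibition curve; means of three experiments.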

[12] = Cytotoxicity against ER-negative HEK293 cells after 48 hrs by MTT assay; assay type: cell-based; details: human
Procedure, shortened: (§2)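 HEK293 (DMEM) or HL-60 (IMDM) cells, each with 10% FBS plus penicillin/streptomycin, seeded 5×10^3 cells/well in duplicate. Exposed 48 h to compound at […]. MTT reduction read as 560/750 nm absorbance ratio after HCl/2-propanol extraction. CyT50 from inhibition curve; means of triplicate.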

HL-60 = experiment: Cytotoxicity against […] human HL60 cells after 48 hrs by MTT assay; assay type: functional; details: HL-60, 48 h; procedure, shortened: as §2
HeLa [13] = experiment: Inhibition of proteasome in human HeLa cells assessed as accumulation of ubiquitinated proteins at 30 uM after 24 hrs by Western blotting analysis; assay type: cell-based
Procedure, shortened: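 HeLa cells, 4×10^5 cells/well, treated 24 h with compound; vehicle control 0.25% DMSO. Lysed in Tris–HCl/2% SDS/glycerol buffer with protease and phosphatase inhibitors; 30 µg protein run on SDS-PAGE, PVDF blot probed with anti-ubiquitin (1:200), actin as loading reference, HRP secondary, ECL detection.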

Homo sapiens [14] = organism: Homo sapiens; experiment: Inhibition of calpain (unknown origin) at >10 uM
Homo sapiens [15] = organism: Homo sapiens; experiment: Inhibition of cathepsin (unknown origin) at >10 uM

pIC50 [1]: 5.74 | inhibition [6]: Active | inhibition [7]: Active | inhibition [8]: Dose-dependent effect | pKi [9]: 6.24 | inhibition [10]: Active | pIC50 [11]: 6.19 | inhibition (Homo sapiens [14]): inactive | inhibition (Homo sapiens [15]): inactive
SMILES: CCC(=C(c1ccc(OCCN2CCCCCC2)cc1)c1ccc(OCCN2CCCCCC2)cc1)c1ccccc1
Activity (HeLa [2]): 4.7% | Activity (HeLa [3]): 3.4% | Activity (HeLa [4]): Active | Activity (HeLa [5]): Dose-dependent effect | CC50 at 48 h [12]: 4.38 µM | CC50 (HL-60): 3.42 µM | inhibition (HeLa [13]): Active
